Assay outcomes from PubChem.
CHO parental Ca: ATP-evoked calcium signal inhibitors, parental CHO, primary screen, counter-screen for OX1R antagonist project, cell-based, fluorescence, Fluo-8 calcium dye; AID 463079, 2010; 330,000 compounds, 0.63% hits; inhibition, % at 5.6 µM; parental CHO-K1, ATP-induced calcium, Fluo-8 fluorescence;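 active = inhibition above that plate's mean sample inhibition plus 3 SD, cut at about 26% in these data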;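 also: 0% = ATP-challenged DMSO wells and 100% = DMSO wells without ATP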
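Material – parental CHO cells · Reagent – ATP stimulus · Compound – single nominal dose of 5.6 µM per compound · Detection – Fluo-8 fluorescence · Read-out basis – percent inhibition of calcium signal · Controls – ATP-challenged DMSO wells low, unchallenged DMSO wells high · Repeats – no replicates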
OX1R antag-1: OX1R (HCRTR1) antagonists, primary screen, fluorescence, CHO/OX1R cells, Fluo-8 calcium, orexin A; Orexin/Hypocretin receptor type 1 (Homo sapiens), O43613; inhibition, % at 5 µM; 330,000 compounds, 0.43% hits; Fluo-8 calcium fluorescence;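 active = inhibition above its plate's threshold, mean inhibition of all tested compounds on the plate plus 3 SD, cut at about 37% in these data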;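 also: 0% = orexin A challenge wells and 100% = SB-334867-A antagonist wells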
GPR7 antagonist: GPR7 receptor antagonists, primary screen, cell-based, fluorescence, single concentration; inhibition, % at 4.4 µM; Neuropeptides B/W receptor type 1 (Homo sapiens), P48145; AID 1861, 2009; 290,000 compounds, 1.1% hits; GPR7-expressing cells, fluorescence antagonist assay; in the data active = inhibition above about 16%, passing the limit was not always enough;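 also: cells stimulated with the agonist NPW; 0% = agonist with vehicle and 100% = vehicle without agonist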
Target sequence (P48145 whole entry, looked up): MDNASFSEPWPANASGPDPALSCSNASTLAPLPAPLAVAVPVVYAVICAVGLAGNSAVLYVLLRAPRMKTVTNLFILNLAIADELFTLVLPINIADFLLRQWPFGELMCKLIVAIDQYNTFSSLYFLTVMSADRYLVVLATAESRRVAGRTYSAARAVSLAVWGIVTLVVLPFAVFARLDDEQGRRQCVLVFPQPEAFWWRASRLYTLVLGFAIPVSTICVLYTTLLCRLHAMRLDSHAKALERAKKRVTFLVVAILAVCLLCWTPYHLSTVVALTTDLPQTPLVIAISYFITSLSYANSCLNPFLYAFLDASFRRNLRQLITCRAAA
GalR3 antagonist: GalR3 antagonists in HEK293 cells, primary screen, cell-based, fluorescence readout | AID 651719, 2012 | HEK293 GalR3-CNG cAMP membrane potential fluorescence; galR3 body fused to GalR1 C-terminus | inhibition, % at 3 µM | Galanin receptor type 3 (Homo sapiens), O60755 | 360,000 compounds, 0.44% hits;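 active = inhibition above the screen-wide average plus 3 SD, cut at about 13% in these data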;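 also: forskolin and galanin both at EC90 stimulate the cells; cAMP rise reported by CNG channel membrane potential dye signal; 0% = forskolin plus galanin with DMSO and 100% = forskolin alone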
Target sequence (O60755 1-299 limits assumed): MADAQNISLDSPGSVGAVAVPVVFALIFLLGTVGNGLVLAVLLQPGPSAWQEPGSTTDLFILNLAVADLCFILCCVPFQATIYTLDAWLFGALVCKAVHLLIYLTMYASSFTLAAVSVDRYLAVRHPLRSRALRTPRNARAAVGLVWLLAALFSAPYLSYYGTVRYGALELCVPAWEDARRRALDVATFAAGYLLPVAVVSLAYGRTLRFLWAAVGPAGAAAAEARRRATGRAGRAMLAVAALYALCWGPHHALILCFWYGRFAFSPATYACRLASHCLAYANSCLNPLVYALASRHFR
OX1R antag-2: antagonists of human orexin 1 receptor (OX1R). 330,000 compounds, 1.8% hits. Orexin/Hypocretin receptor type 1 (Homo sapiens), O43613. OX1R-expressing cells, FRET antagonist read-out. inhibition, % at 6.6 µM; in the data active = inhibition mostly above about 38%, no sharp cut-off; inactive = mostly below about 40%;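 also: 0% = agonist challenge alone and 100% = reference antagonist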
GPR7 antag cf: GPR7 receptor antagonists, confirmation, cell-based, fluorescence, single concentration; shares compounds with GPR7 antagonist; 2,400 compounds, 52% hits; inhibition, % at 4.4 µM; GPR7-expressing cells, calcium fluorescence antagonist mode; AID 1952, 2009; in the data active = inhibition above about 24%;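 also: stimulated with the GPR7 agonist NPW; 0% = agonist plus vehicle and 100% = vehicle alone without agonist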
MCHR1 antag: MCHR1 antagonists in cells, counter-screen for GPR7 antagonist project, cell-based, fluorescence, human | inhibition, % at 4.4 µM | 2,400 compounds, 62% hits | shares compounds with GPR7 antagonist | MCHR1-expressing cells, fluorescence antagonist assay | AID 2148, 2009; in the data active = inhibition above about 22%;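 also: 0% = vehicle with agonist and 100% = vehicle without agonist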
* marks the source's active call; other numbers are inactive results. An excerpt weighted towards active compounds, which were near 3.1% of everything screened.

What do the screens show for `C[C@]12CCC3[C@@H](CCC4=CC(=O)CC[C@@]43C=O)C1CCC2=O` (some centres undefined)?
CHO parental Ca: 1; OX1R antag-1: 13; GPR7 antagonist: 28*; GalR3 antagonist: -5; OX1R antag-2: -6; GPR7 antag cf: -9; MCHR1 antag: 7

How did c1cc2n(c1)-c1c(ccc3c1OCO3)CNC2c1ccc2c(c1)OCO2 (centres undefined) do in these assays?
CHO parental Ca: -14; OX1R antag-1: -5; GPR7 antagonist: 25*; GalR3 antagonist: -5; OX1R antag-2: 17; GPR7 antag cf: 49*; MCHR1 antag: 30*

What do the screens show for `NNC(N)=O`?
CHO parental Ca: -2; OX1R antag-1: -6; OX1R antag-2: 12

How did O[C@@H]1CCCN2CCc3c([nH]c4ccccc34)[C@H]12 do in these assays?
CHO parental Ca: 0; OX1R antag-1: -1; GalR3 antagonist: -7; OX1R antag-2: 15

Results for COc1ccc(C2NCc3ccc4c(c3-n3cccc32)OCO4)cc1O (centres undefined) ?
CHO parental Ca: -4; OX1R antag-1: 1; GPR7 antagonist: 50*; OX1R antag-2: 17; GPR7 antag cf: 53*; MCHR1 antag: 37*

What do the screens show for `COc1ccc(C(CC(=O)c2ccc3c(c2)OCO3)c2c(O)c3ccccc3oc2=O)cc1OC` (centres undefined)?
GalR3 antagonist: -3

Results for N#CC1c2ccccc2C=CN1C(=O)c1ccc(N(CCCl)CCCl)cc1 (centres undefined) ?
GalR3 antagonist: -3

Results for C=CCN(CC#CCOc1ccccc1OC)CC=C ?
CHO parental Ca: -5; OX1R antag-1: -4; GPR7 antagonist: -8; OX1R antag-2: 12

How did COc1ccc(-c2cc(-c3ccccc3)[n+](C)c(-c3ccccc3)c2)cc1 do in these assays?
CHO parental Ca: -17; OX1R antag-1: -18; GPR7 antagonist: 33*; GalR3 antagonist: -6; OX1R antag-2: 21; GPR7 antag cf: 42*; MCHR1 antag: 38*

What do the screens show for `NC1CCc2cc(O)c(O)cc2C1` (centres undefined)?
CHO parental Ca: 0; OX1R antag-1: 3; GalR3 antagonist: 0; OX1R antag-2: 23

What do the screens show for `COc1ccc(OC)c(-n2c(O)c(/C=C3\C=Nc4ccccc43)c(=O)[nH]c2=O)c1`?
CHO parental Ca: 8; OX1R antag-1: 6; GPR7 antagonist: 31; GalR3 antagonist: -7; OX1R antag-2: 21

What do the screens show for `CCc1cc(=O)oc2cc(OCC(=O)N3C[C@H]4C[C@@H](C3)c3cccc(=O)n3C4)c(Cl)cc12`?
CHO parental Ca: -15; OX1R antag-1: -22; GPR7 antagonist: -5; GalR3 antagonist: -6; OX1R antag-2: 11

How did Cc1nc2cc(C(F)(F)F)ccc2n1C1CCN(Cc2nnnn2Cc2cccs2)CC1 do in these assays?
CHO parental Ca: 61*; OX1R antag-1: 43*; GPR7 antagonist: 32*; GalR3 antagonist: -6; OX1R antag-2: -1; GPR7 antag cf: 47*; MCHR1 antag: 38*

Results for NC(=O)c1c(Br)n(C2OC(CO)C(O)C2O)c2ncnc(N)c12 (centres undefined) ?
GalR3 antagonist: -3

What do the screens show for `COc1ccc(-[n+]2c(-c3ccccc3)cc(-c3ccc(C)cc3)cc2-c2ccccc2)cc1`?
CHO parental Ca: 45*; OX1R antag-1: 18; GPR7 antagonist: 72*; GalR3 antagonist: -12; OX1R antag-2: 27; GPR7 antag cf: 70*; MCHR1 antag: 65*

How did CCC(c1nnnn1-c1ccc2c(c1)OCCO2)N1CCC2(CC1)C(=O)NCN2c1ccccc1 (centres undefined) do in these assays?
GalR3 antagonist: -6

How did O=C1NC(=O)C(=Cc2ccc(-c3ccc(S(=O)(=O)N4CCOCC4)cc3)o2)C(=O)N1 do in these assays?
CHO parental Ca: 4; OX1R antag-1: -8; GPR7 antagonist: -1; GalR3 antagonist: -3; OX1R antag-2: 31

Results for COCCOC(=O)c1c(N)n(Cc2ccc(OC)cc2)c2nc3ccccc3nc12 ?
CHO parental Ca: -25; OX1R antag-1: 7; GPR7 antagonist: 30*; GalR3 antagonist: -4; OX1R antag-2: 59; GPR7 antag cf: 21; MCHR1 antag: 19

How did O=P(NC(c1ccccc1)c1ccccc1)(Oc1ccccc1)Oc1ccccc1 do in these assays?
CHO parental Ca: -14; OX1R antag-1: -19; GPR7 antagonist: 26*; GalR3 antagonist: -11; OX1R antag-2: 17; GPR7 antag cf: 32*; MCHR1 antag: 47*

How did Cc1c(CCN)ccc2c1[nH]c1ccccc12 do in these assays?
CHO parental Ca: 17; OX1R antag-1: 1; GPR7 antagonist: 37*; GalR3 antagonist: -13; OX1R antag-2: -5; GPR7 antag cf: 37*; MCHR1 antag: 27*

How did Nc1ccccc1-[n+]1c(-c2ccccc2)cc(-c2ccccc2)cc1-c1ccccc1 do in these assays?
CHO parental Ca: -9; OX1R antag-1: -4; GPR7 antagonist: 84*; GalR3 antagonist: -9; OX1R antag-2: 14; GPR7 antag cf: 76*; MCHR1 antag: 66*

What do the screens show for `FC(F)(F)c1cccc(C2NCc3ccccc3-n3cccc32)c1` (centres undefined)?
CHO parental Ca: -32; OX1R antag-1: -29; GPR7 antagonist: 5; GalR3 antagonist: -4; OX1R antag-2: 4

How did O=C(COc1ccc(Cl)cc1)N1CCN(Cc2ccc([N+](=O)[O-])cc2)CC1 do in these assays?
CHO parental Ca: -16; OX1R antag-1: -21; GPR7 antagonist: 30*; GalR3 antagonist: -5; OX1R antag-2: 18; GPR7 antag cf: 28*; MCHR1 antag: 46*

What do the screens show for `COc1ccccc1-n1c(O)c(/C=C2\C=Nc3ccccc32)c(=O)[nH]c1=O`?
CHO parental Ca: -1; OX1R antag-1: -8; GPR7 antagonist: 29*; GalR3 antagonist: -4; OX1R antag-2: 22; GPR7 antag cf: 39*; MCHR1 antag: 53*
